Here are results for one compound from paper PMC6210076 (ACS Omega, 2018).

Several values for one entry are separate records, joined by “and”; a condition that tells them apart may be missing. Equal values may be shown once.

In this test the target is T1, HPA (Helix pomatia, UniProt Q2F1K8).
T1 sequence (Q2F1K8 20-121): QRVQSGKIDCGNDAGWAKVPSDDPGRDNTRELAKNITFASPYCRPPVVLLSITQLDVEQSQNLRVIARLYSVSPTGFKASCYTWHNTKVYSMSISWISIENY
The experiment in a line: Fluorescent microarray competition: Alexa Fluor 647-labeled HPA. The test is classed as biochemical. The settings on record: IC50,microarray (μM); SEM. The gist of the method:
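Glycoconjugates spotted in triplicate on NHS-coated glass slides from PBS pH 8.5 with 5% glycerol. Slides held 17−20 h at 70% humidity, then blocked 1 h at 37 °C in ethanolamine/boric acid/Tween 20 buffer pH 8.5. Probing in 16-well masks under slow agitation, then Tween-PBS washes. Scanned at 635 nm excitation. Mean fluorescence fitted against log competitor concentration.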

As for `CC(=O)N[C@H]1C(O)O[C@H](CO)[C@H](O)[C@@H]1O` (stereo partly drawn) [GalNAc, N-acetyl-D-galactosamine], the concentration for half-maximal inhibition (IC50) (as a rule, the concentration needed to halve the response being measured) is 180 µM and 301 µM and 687 µM and 449 µM.
